This is an account of results in ChEMBL document CHEMBL1132202, “2-Amino-3-substituted-6-[(E)-1-phenyl-2-(N-methylcarbamoyl)vinyl]imid azo[1,2-a]pyridines as a novel class of inhibitors of human rhinovirus: stereospecific synthesis and antiviral activity” (J Med Chem, 1999).

Values after ≈ are worked out from the molar mass of the structure shown. Some results are limits rather than exact numbers.

Data set [1] can be described thus: Ratio of TC50 value to the IC50 value measured on rhinovirus-14 by using CPE/XTT assay. The class given is functional. The method, boiled down:
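Cytopathic-effect assay run per an earlier method, except that surviving host cells were quantified by XTT reduction instead of crystal violet staining. General cellular toxicity was taken as TC50, and the ratio was TC50 divided by IC50. No-drug controls received 0.1% DMSO.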
A general note: Tetrazolium dyes change colour on reduction, which living cells bring about.

Data set [2] in a line: Compound was measured for inhibition on Human Rhinovirus-14 by using CPE/XTT assay (Antiviral activity). The class given is functional, Human rhinovirus sp. Summed up: (§1)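 CPE assay run per an earlier protocol, except that surviving host cells were quantified with XTT as substrate rather than crystal violet staining. The same assay gave the cellular toxicity TC50. Control samples without drug received 0.1% DMSO.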

The nature of data set [3]: Compound was measured for inhibition on Human Rhinovirus-14 by using PRA assay (Antiviral activity). It is filed as functional, Human rhinovirus sp. The method, boiled down: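 H-HeLa cells grown in 60-mm dishes at 37 °C in MEM with 10% newborn calf serum and 1% nonessential amino acids. Overlay contained varied compound concentrations. Incubated 35 °C for 48 h, fixed with 10% formalin, stained with 0.5% crystal violet, plaques counted. Duplicate wells averaged vs DMSO controls. IC50 (50% plaque inhibition) by Reed-Muench from linear region of the curve.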

The nature of data set [4]: Compound was evaluated for cellular toxicity in on Human Rhinovirus-14 by using CPE/XTT assay (cytopathic effect assay). To be noted: human rhinovirus sp.; read-out: TC50 (the source's name). Summed up: as §1

Turning to `CNC(=O)/C=C(\c1ccccc1)c1ccc2nc(N)c(SC(C)C)n2c1`, in data set [1], the TC50/IC50 stood at 48. Further, the results for the IC50 in data set [2] and in data set [3] were 0.21 µg/mL (≈ 0.573 µM) and 0.17 µg/mL (≈ 0.464 µM), respectively. Also, in data set [4], the CC50 came to 10 µg/mL (≈ 27.3 µM).
`CNC(=O)/C=C(\c1ccccc1)c1ccc2nc(N)c(I)n2c1` yielded an IC50 in data set [3] of more than 3.2 µg/mL.
Regarding `CNC(=O)/C=C(\c1ccccc1)c1ccc2nc(N)cn2c1`, the IC50 in data set [3] is more than 10 µg/mL.
As for `CNC(=O)/C=C(\c1ccccc1)c1ccc2nc(N)c(-c3ccc(F)cc3C(F)(F)F)n2c1`, in data set [1], the TC50/IC50 is recorded as more than 21. Further, the values for the IC50 in data set [2] and in data set [3] were 0.48 µg/mL (≈ 1.06 µM) and 0.44 µg/mL (≈ 0.968 µM), respectively. Also, the CC50 in data set [4] was more than 10 µg/mL.
`CNC(=O)/C=C(\c1ccccc1)c1ccc2nc(N)c(S(=O)(=O)C(C)C)n2c1` came in with an IC50 in data set [3] of 0.64 µg/mL (≈ 1.61 µM).
Turning to `CNC(=O)/C=C(\c1ccccc1)c1ccc2nc(N)c(-c3cc(F)ccc3F)n2c1`, the TC50/IC50 in data set [1] is 30. Also, the 50% inhibitory concentration (IC50) stood at 0.16 µg/mL (≈ 0.396 µM) in data set [2] and 0.18 µg/mL (≈ 0.445 µM) in data set [3]. Besides, in data set [4], the CC50 was determined as 4.87 µg/mL (≈ 12 µM).
As for `CNC(=O)/C=C(\c1ccccc1)c1ccc2nc(N)c(-c3ccccc3)n2c1`, the TC50/IC50 in data set [1] worked out at 17. Besides, the figures for the IC50 in data set [2] and in data set [3] were 0.3 µg/mL (≈ 0.814 µM) and 0.27 µg/mL (≈ 0.733 µM), respectively. In addition, the CC50 in data set [4] is 5.03 µg/mL (≈ 13.7 µM).
In the same order, the values of `CNC(=O)/C=C(\c1ccccc1)c1ccc2nc(N)c(-c3ccc(F)c(F)c3F)n2c1` are 33, 0.21 µg/mL (≈ 0.497 µM), 0.17 µg/mL (≈ 0.402 µM) and 6.98 µg/mL (≈ 16.5 µM).

The IC50 is the concentration that inhibits the measured activity by half. A lower IC50 goes with inhibition by little substance.
